Experimental data as given in ChEMBL document CHEMBL2385024, “Antiviral alkaloids produced by the mangrove-derived fungus Cladosporium sp. PJX-41” (J Nat Prod, 2013).

The compounds below were run on Influenza A virus (assay: Antiviral activity against Influenza A virus H1N1 infected in dog MDCK cells after 48 hrs by CPE inhibition assay).
Assay type: functional, organism-based
In short: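 CPE-inhibition format against influenza A (H1N1), with ribavirin run in parallel as the positive control; activity is expressed as IC50.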

`CC(C)=C1NC(=O)[C@@H](C[C@]2(O)c3ccccc3N3C(=O)[C@H](C)N[C@H]32)n2c1nc1ccccc1c2=O` and `CC(C)=C1NC(=O)[C@@H](C[C@]2(O)c3ccccc3N3C(=O)C(C)(C)N[C@H]32)n2c1nc1ccccc1c2=O` are within 1.5-fold of each other in IC50: 82 µM for the first, 100 µM for the second.

Going from `O=C1N[C@H]2c3[nH]c4ccccc4c3C[C@@H]1n1c2nc2ccccc2c1=O` to `O=C1N[C@@H](O)c2nc3ccccc3c(=O)n2[C@@H]1Cc1c[nH]c2ccccc12`, the IC50 falls from over 200 µM to 100 µM. The second is the more potent here.

`O=C1NC(=O)[C@@H](Cc2c[nH]c3ccccc23)n2c1nc1ccccc1c2=O` and `O=C1NC(=O)[C@H](Cc2c[nH]c3ccccc23)n2c1nc1ccccc1c2=O` are within 1.5-fold of each other in IC50: 100 µM for the first, 85 µM for the second.

`CC(=O)O[C@@H](c1nc2ccccc2c(=O)n1[C@@H]1C[C@]2(OC1=O)c1ccccc1N1C(=O)C(C)(C)N(O)[C@H]12)C(C)C` and `CC(=O)O[C@H](c1nc2ccccc2c(=O)n1[C@@H]1C[C@]2(OC1=O)c1ccccc1N1C(=O)C(C)(C)N(O)[C@H]12)C(C)C` [TRYPTOQUIVALINE] are within 1.5-fold of each other in IC50: 100 µM for the first, 89 µM for the second.

`O=C1N[C@@H]2c3nc4ccccc4c(=O)n3[C@H]1CC21c2ccccc2N2C(=O)[C@@H]3CCCN3[C@H]21` (stereo not given in full) and `CC(C)[C@H]1NC(=O)[C@@H](C[C@]2(O)C(=O)Nc3ccccc32)n2c1nc1ccccc1c2=O` [CLADOQUINAZOLINE] are within 1.5-fold of each other in IC50: 82 µM for the first, 100 µM for the second.

`O=C1NCc2nc3ccccc3c(=O)n2[C@@H]1Cc1c[nH]c2ccccc12` and `CC(C)[C@@H]1NC(=O)[C@@H](C[C@]2(O)C(=O)Nc3ccccc32)n2c1nc1ccccc1c2=O` [EPI-CLADOQUINAZOLINE] are the same in IC50: 100 µM for the first, 100 µM for the second.

`CC(=O)O[C@H](c1nc2ccccc2c(=O)n1[C@@H]1C[C@]2(OC1=O)c1ccccc1N1C(=O)[C@H](C)N[C@H]12)C(C)C` [DEOXYNORTRYPTOQUIVALINE] and `CC(=O)O[C@H](c1nc2ccccc2c(=O)n1[C@@H]1C[C@]2(OC1=O)c1ccccc1N1C(=O)C(C)(C)N[C@H]12)C(C)C` [DEOXYTRYPTOQUIVALINE] are within 1.5-fold of each other in IC50: 87 µM for the first, 85 µM for the second.

With `NC(=O)c1ncn([C@@H]2O[C@H](CO)[C@@H](O)[C@H]2O)n1` [RIBAVIRIN] the IC50 was 87 µM.
